# Reference: ChEMBL document CHEMBL4477235, “Evolution of a Novel, Orally Bioavailable Series of PI3Kδ Inhibitors from an Inhaled Lead for the Treatment of Respiratory Disease” (J Med Chem, 2016)
# Active and inactive are the calls of the source. The rule behind the calls is not given here.
# Columns and labels:
# Homo sapiens [1] = species: Homo sapiens; assay: Selectivity ratio of IC50 for PI3Kalpha (unknown origin) to IC50 for PI3Kdelta (unknown origin)
# Outline: (§1)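 Ratio of each isoform's HTRF IC50 to the PI3Kδ HTRF IC50. Enzymes were preincubated 15 min with 4-fold compound dilutions in HEPES pH 7.0, MgCl2, DTT buffer. […] PIP2 was 5 µM for δ and 8 µM for α/β/γ. 60 min reaction, then EDTA quench with GRP-1 PH domain/APC/Eu detection. Four-parameter fit.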
# Homo sapiens [2] = species: Homo sapiens; assay: Selectivity ratio of IC50 for PI3Kgamma (unknown origin) to IC50 for PI3Kdelta (unknown origin); outline: as §1
# [3] = Clearance in rat liver microsomes at 0.5 uM measured up to 30 mins by LC-MS/MS analysis; type: ADME, Microsome; conditions: 0.5 h
# Outline: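 Rat liver microsomes (0.5 mg protein/mL) prewarmed 10 min at 37 °C, started with NADPH regeneration system. Final compound 0.5 μM. Sampled at 0, 3, 6, 12 and 30 min into acetonitrile with internal standard. Peak area ratios by LC–MS/MS fitted to log-linear decline. Clearance scaled by protein concentration, incubation volume and 52.5 mg microsomal protein/g liver.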
# [4] = AUC(infinity) in Sprague-Dawley rat at 3 mg/kg, po measured up to 7 hrs by LC-MS/MS analysis; type: ADME, organism-based; design: dose 3 mg/kg, time infinity, route oral; conditions: in vivo, 7 h
# Outline: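 Male Sprague Dawley rats (n = 2/route), oral dose in DMSO/PEG200/water (5:45:50 v/v/v) at 6 mL/kg. Serial tail-vein bleeds over 0–7 h. Parent compound quantified by LC–MS/MS. Parameters from noncompartmental analysis.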
# [5] = Half life in Sprague-Dawley rat at 1 mg/kg, iv by LC-MS/MS analysis; type: ADME, organism-based; conditions: in vivo
# Outline: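 Male Sprague Dawley rats (n = 2/route), intravenous dose as a solution in DMSO/PEG200/water (5:45:50 v/v/v) at 2 mL/kg. Serial tail-vein blood sampling over 0–7 h. LC–MS/MS quantification of parent. Noncompartmental analysis.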
# [6] = Kinetic solubility in phosphate buffered saline at pH 7.4 after 1 hr by chemiluminescent nitrogen detection method; type: physicochemical; conditions: read-out: Kinetic_solubility
# Outline: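 The sample was then filtered, and the filtrate was quantified by calibrated flow-injection chemiluminescent nitrogen detection. Standard error was ±30 µM, and the upper limit was 500 µM from the 10 mM stock.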
# Rattus norvegicus = assay: Anti-inflammatory activity in Brown Norway rat acute OVA model of TH2-driven lung inflammation assessed as protection against eosinophil recruitment in bronchoalveolar lavage fluid at 3 mg/kg, po pretreated for 30 mins followed by OVA challenge by DAPI staining based flow cytometry; type: functional, organism-based
# Outline: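 Male Brown Norway rats (250–300 g) sensitized i.p. with 10 μg OVA plus 20 mg Al(OH)₃ on days 1 and 7. Oral compound given 30 min before intratracheal OVA challenge on day 21 or 28, under isoflurane. BAL taken 48 h post-challenge. Leucocytes counted by flow cytometry, gated on FSC/SSC, with DAPI+ dead cells excluded.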
# [7] = AUC(infinity) in Wistar Han rat at 1 mg/kg; type: ADME, organism-based; design: dose 1 mg/kg, time infinity; conditions: in vivo
# [8] = AUC(infinity) in Brown Norway rat acute OVA model of TH2-driven lung inflammation at 3 mg/kg, po pretreated for 30 mins followed by OVA challenge; type: ADME, organism-based; design: dose 3 mg/kg, time infinity, route oral; conditions: in vivo
# Outline: (§2)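 Male Brown Norway rats weighing 250–300 g were sensitised intraperitoneally with 10 μg OVA plus 20 mg Al(OH)₃ in 1 mL on days 1 and 7. On day 21 or 28 they were challenged intratracheally with 0.2 mL OVA under isoflurane. Compound was dosed orally 30 min before challenge. Blood exposure was measured in the same animals, with the 1 h post-dose concentration also recorded.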
# [9] = AUC(infinity) in Brown Norway rat acute OVA model of TH2-driven lung inflammation at 9 mg/kg, po pretreated for 30 mins followed by OVA challenge; type: ADME, organism-based; design: dose 9 mg/kg, route oral, time infinity; conditions: in vivo; outline: as §2
# [10] = Half life in Brown Norway rat acute OVA model of TH2-driven lung inflammation at 9 mg/kg, po pretreated for 30 mins followed by OVA challenge; type: ADME, organism-based; conditions: in vivo
# [11] = Drug uptake in Wistar Han rat blood at 1 mg/kg measured 1 hr post dose; type: ADME, organism-based; conditions: read-out: Drug uptake
# [12] = biological target: Mitogen-activated protein kinase kinase kinase 5 (Homo sapiens, UniProt Q99683); assay: Inhibition of ASK1 (unknown origin)
# Aurora kinase A = Aurora kinase A (Homo sapiens, UniProt O14965); assay: Inhibition of Aurora A (unknown origin)
# [13] = biological target: Epidermal growth factor receptor (Homo sapiens, UniProt P00533); assay: Inhibition of EGFR (unknown origin)
# [14] = biological target: Tyrosine-protein kinase JAK2 (Homo sapiens, UniProt O60674); assay: Inhibition of JAK2 (unknown origin)
# [15] = biological target: Tyrosine-protein kinase JAK3 (Homo sapiens, UniProt P52333); assay: Inhibition of JAK3 (unknown origin)
# [16] = biological target: Leucine-rich repeat serine/threonine-protein kinase 2 (Homo sapiens, UniProt Q5S007); assay: Inhibition of LRRK2 (unknown origin)
# [17] = biological target: Rho-associated protein kinase 1 (Homo sapiens, UniProt Q13464); assay: Inhibition of ROCK1 (unknown origin)
# [18] = biological target: Tyrosine-protein kinase SYK (Homo sapiens, UniProt P43405); assay: Inhibition of SYK (unknown origin)
# [19] = biological target: Choline/ethanolamine kinase (Homo sapiens, UniProt Q9Y259); assay: Inhibition of CHKB (unknown origin)
# Choline kinase alpha = Choline kinase alpha (Homo sapiens, UniProt P35790); assay: Inhibition of choline kinase alpha (unknown origin)
# [20] = biological target: Diacylglycerol kinase zeta (Homo sapiens, UniProt Q13574); assay: Inhibition of DAGK zeta (unknown origin)
# [21] = biological target: Inhibitor of nuclear factor kappa-B kinase subunit alpha (Homo sapiens, UniProt O15111); assay: Inhibition of IKK1 (unknown origin)
# [22] = biological target: Phosphatidylinositol 4-phosphate 3-kinase C2 domain-containing subunit beta (Homo sapiens, UniProt O00750); assay: Inhibition of PIK3C2B (unknown origin)
# [23] = biological target: Phosphatidylinositol 4-kinase alpha (Homo sapiens, UniProt P42356); assay: Inhibition of PIK4A (unknown origin)
# Sphingosine kinase 2 = Sphingosine kinase 2 (Homo sapiens, UniProt Q9NRA0); assay: Inhibition of SPHK2 (unknown origin)
# [24] = biological target: DNA-dependent protein kinase catalytic subunit (Homo sapiens) (UniProt P78527); assay: Inhibition of DNA-PK (unknown origin)
# [25] = Fraction unbound in Brown Norway rat acute OVA model of TH2-driven lung inflammation at 9 mg/kg, po pretreated for 30 mins followed by OVA challenge measured 1 hr post dose by HPLC analysis; type: ADME, organism-based; conditions: in vivo
# Outline: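 Unbound concentration at 1 h post-dose estimated by an internal algorithm from binding to HPLC columns coated with HSA and α-glycoprotein.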
# Chain of DNA-dependent protein kinase catalytic subunit (Homo sapiens) (P78527 whole entry): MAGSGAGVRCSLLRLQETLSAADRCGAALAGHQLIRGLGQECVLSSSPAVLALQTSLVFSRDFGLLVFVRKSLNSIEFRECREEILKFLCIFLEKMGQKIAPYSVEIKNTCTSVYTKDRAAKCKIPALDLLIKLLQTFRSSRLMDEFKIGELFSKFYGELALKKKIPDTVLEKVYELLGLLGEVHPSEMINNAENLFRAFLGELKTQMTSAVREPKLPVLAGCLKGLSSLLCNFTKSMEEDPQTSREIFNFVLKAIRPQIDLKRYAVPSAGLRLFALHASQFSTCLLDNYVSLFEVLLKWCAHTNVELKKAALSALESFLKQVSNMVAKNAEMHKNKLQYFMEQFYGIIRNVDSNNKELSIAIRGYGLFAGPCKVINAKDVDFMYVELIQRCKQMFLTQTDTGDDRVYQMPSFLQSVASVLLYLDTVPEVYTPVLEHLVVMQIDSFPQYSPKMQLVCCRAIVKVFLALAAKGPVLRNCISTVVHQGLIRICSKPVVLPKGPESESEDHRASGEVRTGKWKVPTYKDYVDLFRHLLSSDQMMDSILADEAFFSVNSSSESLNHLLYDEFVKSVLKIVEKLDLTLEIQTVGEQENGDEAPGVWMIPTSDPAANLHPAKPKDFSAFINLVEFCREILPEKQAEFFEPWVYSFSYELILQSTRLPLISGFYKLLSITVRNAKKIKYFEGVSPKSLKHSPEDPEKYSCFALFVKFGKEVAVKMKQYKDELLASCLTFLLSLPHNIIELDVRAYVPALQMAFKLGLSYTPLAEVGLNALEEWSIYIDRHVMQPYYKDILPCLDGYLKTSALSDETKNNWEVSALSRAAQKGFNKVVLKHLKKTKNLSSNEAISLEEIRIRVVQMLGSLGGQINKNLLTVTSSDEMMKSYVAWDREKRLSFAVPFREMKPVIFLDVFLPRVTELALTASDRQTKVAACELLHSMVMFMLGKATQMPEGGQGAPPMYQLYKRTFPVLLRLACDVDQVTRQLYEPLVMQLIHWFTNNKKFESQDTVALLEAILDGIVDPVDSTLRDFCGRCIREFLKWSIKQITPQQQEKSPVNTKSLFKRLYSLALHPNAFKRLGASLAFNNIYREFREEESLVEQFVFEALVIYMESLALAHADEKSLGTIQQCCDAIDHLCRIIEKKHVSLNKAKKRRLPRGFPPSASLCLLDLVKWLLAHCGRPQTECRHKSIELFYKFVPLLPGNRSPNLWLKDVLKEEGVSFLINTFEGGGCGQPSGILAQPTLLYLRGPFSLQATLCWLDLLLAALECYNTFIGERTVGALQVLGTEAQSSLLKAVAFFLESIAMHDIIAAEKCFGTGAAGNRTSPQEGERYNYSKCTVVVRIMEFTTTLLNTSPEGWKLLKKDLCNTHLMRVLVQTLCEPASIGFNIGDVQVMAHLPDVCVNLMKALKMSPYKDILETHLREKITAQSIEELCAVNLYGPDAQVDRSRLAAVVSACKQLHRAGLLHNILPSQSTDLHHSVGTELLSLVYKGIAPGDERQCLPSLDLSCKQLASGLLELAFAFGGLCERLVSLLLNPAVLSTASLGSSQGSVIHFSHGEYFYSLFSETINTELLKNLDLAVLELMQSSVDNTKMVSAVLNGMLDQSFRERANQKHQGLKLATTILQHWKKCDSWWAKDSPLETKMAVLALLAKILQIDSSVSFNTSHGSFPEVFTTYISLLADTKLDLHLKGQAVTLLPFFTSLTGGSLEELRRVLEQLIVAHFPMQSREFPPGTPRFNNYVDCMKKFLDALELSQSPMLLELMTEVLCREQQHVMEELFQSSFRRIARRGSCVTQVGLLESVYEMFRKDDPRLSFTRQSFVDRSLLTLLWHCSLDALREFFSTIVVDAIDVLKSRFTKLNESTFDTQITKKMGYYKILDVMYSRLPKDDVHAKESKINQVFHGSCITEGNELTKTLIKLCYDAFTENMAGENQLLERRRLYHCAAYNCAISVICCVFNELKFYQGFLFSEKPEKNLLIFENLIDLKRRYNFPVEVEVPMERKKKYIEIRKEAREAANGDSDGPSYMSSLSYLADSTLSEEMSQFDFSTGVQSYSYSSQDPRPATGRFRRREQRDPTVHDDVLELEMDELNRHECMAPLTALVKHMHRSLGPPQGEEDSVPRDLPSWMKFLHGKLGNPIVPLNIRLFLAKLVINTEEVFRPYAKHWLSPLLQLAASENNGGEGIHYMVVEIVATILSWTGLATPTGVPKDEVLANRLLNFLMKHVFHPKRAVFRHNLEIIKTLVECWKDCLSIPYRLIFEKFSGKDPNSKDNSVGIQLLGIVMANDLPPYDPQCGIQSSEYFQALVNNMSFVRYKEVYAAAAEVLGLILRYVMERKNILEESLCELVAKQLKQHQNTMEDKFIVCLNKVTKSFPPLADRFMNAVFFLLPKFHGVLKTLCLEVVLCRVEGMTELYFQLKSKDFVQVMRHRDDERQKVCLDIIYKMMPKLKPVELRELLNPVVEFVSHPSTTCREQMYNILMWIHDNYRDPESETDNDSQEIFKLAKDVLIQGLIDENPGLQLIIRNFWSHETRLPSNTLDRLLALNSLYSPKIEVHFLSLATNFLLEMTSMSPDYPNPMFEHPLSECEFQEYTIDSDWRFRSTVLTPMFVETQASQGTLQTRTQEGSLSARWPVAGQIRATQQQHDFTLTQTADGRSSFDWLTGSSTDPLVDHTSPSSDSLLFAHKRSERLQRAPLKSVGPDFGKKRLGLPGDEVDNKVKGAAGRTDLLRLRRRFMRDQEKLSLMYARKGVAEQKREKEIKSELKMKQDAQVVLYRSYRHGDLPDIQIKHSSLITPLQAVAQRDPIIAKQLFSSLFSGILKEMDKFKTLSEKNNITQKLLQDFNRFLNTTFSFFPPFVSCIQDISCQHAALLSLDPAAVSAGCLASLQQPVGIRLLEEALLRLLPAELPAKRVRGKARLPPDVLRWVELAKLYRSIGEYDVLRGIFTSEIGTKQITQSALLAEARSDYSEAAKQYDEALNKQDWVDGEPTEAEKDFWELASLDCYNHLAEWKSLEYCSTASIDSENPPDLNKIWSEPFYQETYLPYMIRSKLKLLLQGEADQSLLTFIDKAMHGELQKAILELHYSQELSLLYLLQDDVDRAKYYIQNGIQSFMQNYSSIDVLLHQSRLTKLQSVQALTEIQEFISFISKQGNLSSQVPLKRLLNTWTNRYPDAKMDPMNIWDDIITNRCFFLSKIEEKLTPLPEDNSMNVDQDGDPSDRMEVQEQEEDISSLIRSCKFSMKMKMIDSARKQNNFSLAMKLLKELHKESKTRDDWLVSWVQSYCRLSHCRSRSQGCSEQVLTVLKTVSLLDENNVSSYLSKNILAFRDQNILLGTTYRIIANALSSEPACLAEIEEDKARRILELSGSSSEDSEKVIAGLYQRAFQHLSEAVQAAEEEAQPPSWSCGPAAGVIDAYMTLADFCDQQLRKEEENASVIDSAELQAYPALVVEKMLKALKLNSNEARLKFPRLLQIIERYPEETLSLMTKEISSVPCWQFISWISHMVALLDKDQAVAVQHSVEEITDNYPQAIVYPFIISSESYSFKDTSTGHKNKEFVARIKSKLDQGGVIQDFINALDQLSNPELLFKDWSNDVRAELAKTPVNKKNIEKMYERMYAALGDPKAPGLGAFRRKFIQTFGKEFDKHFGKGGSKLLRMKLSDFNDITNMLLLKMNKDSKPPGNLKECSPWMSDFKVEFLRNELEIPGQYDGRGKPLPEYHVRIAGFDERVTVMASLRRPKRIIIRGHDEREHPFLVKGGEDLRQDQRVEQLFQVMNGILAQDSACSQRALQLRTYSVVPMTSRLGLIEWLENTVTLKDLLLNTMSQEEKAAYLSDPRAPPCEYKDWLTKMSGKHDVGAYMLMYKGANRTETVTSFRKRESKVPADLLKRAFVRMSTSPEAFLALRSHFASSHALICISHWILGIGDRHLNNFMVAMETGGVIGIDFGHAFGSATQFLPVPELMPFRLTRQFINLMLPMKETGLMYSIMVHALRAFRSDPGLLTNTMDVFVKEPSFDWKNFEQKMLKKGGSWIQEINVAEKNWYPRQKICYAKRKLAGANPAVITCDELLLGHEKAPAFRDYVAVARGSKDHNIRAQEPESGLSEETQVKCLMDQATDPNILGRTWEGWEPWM
# Chain of Diacylglycerol kinase zeta (Q13574 whole entry): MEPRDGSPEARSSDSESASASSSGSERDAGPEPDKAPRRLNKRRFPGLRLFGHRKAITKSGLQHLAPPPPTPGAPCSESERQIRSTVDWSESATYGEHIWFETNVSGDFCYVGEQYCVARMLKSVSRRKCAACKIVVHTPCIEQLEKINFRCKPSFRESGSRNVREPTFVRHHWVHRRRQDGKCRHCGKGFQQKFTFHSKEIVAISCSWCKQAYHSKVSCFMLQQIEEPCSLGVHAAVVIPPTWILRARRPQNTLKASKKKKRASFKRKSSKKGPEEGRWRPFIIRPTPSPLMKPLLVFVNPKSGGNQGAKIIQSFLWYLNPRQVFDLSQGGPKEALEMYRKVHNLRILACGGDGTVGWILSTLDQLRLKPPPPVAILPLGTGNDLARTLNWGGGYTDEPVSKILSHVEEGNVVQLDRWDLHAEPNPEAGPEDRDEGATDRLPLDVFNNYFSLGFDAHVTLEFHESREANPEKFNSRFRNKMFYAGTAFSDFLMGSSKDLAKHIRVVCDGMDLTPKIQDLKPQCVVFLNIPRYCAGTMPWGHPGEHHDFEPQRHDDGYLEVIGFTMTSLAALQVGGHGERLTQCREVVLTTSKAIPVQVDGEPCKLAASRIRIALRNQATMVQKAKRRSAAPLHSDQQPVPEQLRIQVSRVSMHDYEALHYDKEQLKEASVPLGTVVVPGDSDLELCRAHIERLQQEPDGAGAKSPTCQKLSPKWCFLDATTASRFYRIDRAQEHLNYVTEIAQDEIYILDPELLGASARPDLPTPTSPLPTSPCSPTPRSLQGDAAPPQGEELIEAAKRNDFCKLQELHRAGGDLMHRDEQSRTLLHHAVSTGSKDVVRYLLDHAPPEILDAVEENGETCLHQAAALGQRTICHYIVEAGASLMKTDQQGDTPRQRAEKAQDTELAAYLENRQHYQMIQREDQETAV
compound,measurement,setting,value
COc1ncc(-c2cc3c(c(NC(=O)CN4CCOCC4)c2)COC3)cc1NS(C)(=O)=O,Ratio IC50,Homo sapiens [1],25
same,Ratio IC50,Homo sapiens [2],50
same,CLH,[3],< 0.5 mL/min/g
same,AUC,[4],673 ng·h/mL
same,half-life,[5],1.3 h
same,solubility kinetic at 1 h,[6],185 µg/mL
same,Activity,Rattus norvegicus,Active
same,AUC(0-inf),[7],673 ng·h/mL
same,AUC(0-inf),[8],454 ng·h/mL
same,AUC(0-inf),[9],2620 ng·h/mL
same,half-life,[10],6.8 h
same,concentration at 1 h,[11],520 nM
same,IC50,[12],> 10 µM
same,IC50,Aurora kinase A,> 10 µM
same,IC50,[13],> 10 µM
same,IC50,[14],> 10 µM
same,IC50,[15],> 10 µM
same,IC50,[16],> 10 µM
same,IC50,[17],> 10 µM
same,IC50,[18],> 10 µM
same,IC50,[19],> 10 µM
same,IC50,Choline kinase alpha,> 10 µM
same,IC50,[20],> 10 µM
same,IC50,[21],> 10 µM
same,IC50,[22],> 10 µM
same,IC50,[23],> 10 µM
same,IC50,Sphingosine kinase 2,> 10 µM
same,pIC50(app),[24],5.6
same,Drug uptake(free),[25],0.22 µM
